Only some compounds are listed: those with a hit (about 1.7% of all), similar ones and a draw of the others.
Scp1 inh: Scp-1 (human) phosphatase inhibition. Q9GZU7. inhibition, % at 20 µM. hit rate 0.88% among 340,000. Recombinant Scp1, phosphopeptide, malachite green phosphate absorbance. AID 493091;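 active = inhibition above about 50% at 20 µM, limit read from the data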;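 also: plate controls were DMSO wells with enzyme for no effect and wells lacking enzyme for full effect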
Target sequence (Q9GZU7 76-261 limits assumed): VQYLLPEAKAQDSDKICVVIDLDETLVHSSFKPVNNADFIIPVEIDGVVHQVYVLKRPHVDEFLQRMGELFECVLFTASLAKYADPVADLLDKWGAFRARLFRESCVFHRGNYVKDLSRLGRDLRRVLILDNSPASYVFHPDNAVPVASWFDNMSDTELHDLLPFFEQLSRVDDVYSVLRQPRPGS
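Times: enzyme reaction 45 min at room temperature, colour 5 min, stabilisation 30 min. Material: SCP-1 catalytic fragment, aa 76-261. Medium: Acidic Tris acetate buffer with magnesium and detergent. Signal: colorimetric free-phosphate detection, absorbance 630 nm. Read-out basis: % inhibition of SCP-1 phosphate liberation. Reagent: Phosphorylated 17-residue peptide substrate.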
STEP block: inhibitors of human striatal-enriched phosphatase STEP; hit rate 0.25% among 360,000; recombinant STEP, OMFP fluorogenic substrate, fluorescence; AID 588621; inhibition, % at 20 µM; P54829;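 active = inhibition at 20 µM, scaled per plate between control wells, above about 37%, limit read from the data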;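 also: 0% = DMSO with enzyme and substrate and 100% = substrate only without enzyme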
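Material: STEP (striatal-enriched tyrosine phosphatase) enzyme, cell-free | Medium: 50 mM Bis-Tris pH 6.0 with 2.5 mM DTT and 0.005% Tween 20 | Read-out: Percent inhibition scaled to no-enzyme and uninhibited-enzyme controls, plate-pattern corrected | Signal: Fluorescence read at 480 nm ex / 540 nm em | Times: 20 min reaction, room temperature, in the dark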
SUMO1-SIM PPI: SUMO1-SIM interaction modulation; SUMO1 binding to a labelled peptide, TR-FRET, 1 h; inhibition, % at 20 µM; hit rate 0.33% among 360,000; AID 602429; in the data active = inhibition above about 37%
Target sequence (P63165 whole entry, looked up): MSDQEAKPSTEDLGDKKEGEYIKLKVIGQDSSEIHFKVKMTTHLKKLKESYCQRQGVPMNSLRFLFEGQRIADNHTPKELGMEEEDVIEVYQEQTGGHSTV
DNMT1 block: blocks human DNA methyltransferase DNMT1; inhibition (reported as % activation of signal), % at 10 µM; P26358; AID 588458; hit rate 0.83% among 360,000; DNMT1 molecular beacon, Hinp1I cleavage, fluorescence; in the data active = inhibition above about 50%
LMPTP inh: blocks human LMPTP phosphatase. P24666. recombinant LMPTP-A, OMFP fluorogenic substrate, fluorescence intensity. inhibition, % at 20 µM. hit rate 0.22% among 360,000. AID 651560;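 active = compounds that cut the enzyme signal by at least half of the control window in the single-dose screen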;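 also: plate controls were DMSO wells with enzyme plus substrate for no effect and substrate without enzyme for full effect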
Target sequence (P24666 whole entry, looked up): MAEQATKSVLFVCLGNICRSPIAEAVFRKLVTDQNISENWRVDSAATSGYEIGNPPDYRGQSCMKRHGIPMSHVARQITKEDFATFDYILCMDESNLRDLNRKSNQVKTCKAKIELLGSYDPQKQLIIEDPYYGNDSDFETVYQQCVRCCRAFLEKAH
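Test system – LMPTP-A enzyme · Amount – LMPTP-A at 0.625 nM final in the reaction · Buffer or medium – Bis-Tris pH 6.0, DTT, detergent · Reagent – OMFP 400 µM · Doses – single 20 µM dose · Schedule – reaction 50 min, room temperature, dark · Detection – fluorescence intensity of OMFP turnover product · Evaluation – percent inhibition versus substrate-only and uninhibited controls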
Beacon interf DR: beacon fluorescence artifact, dose response counter-screen. shares compounds with DNMT1 block. molecular beacon fluorescence, spectral interference counter-screen. IC50, µM. AID 602382. 200 tested, under 10 active; call rule not given here
DNMT1 inh conf: confirmation of human DNMT1 inhibitors | shares compounds with DNMT1 block | DNMT1 molecular beacon HinP1I cleavage, fluorescence | inhibition, % at 10 µM | hit rate 8% among 2,300 | AID 602385;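 active = average inhibition of at least 30% in the single-concentration confirmation test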
Beacon interf: beacon fluorescence artifact counter-screen. shares compounds with DNMT1 block. DNMT1 molecular beacon spectral interference counterscreen, fluorescence 485/520. activation (fluorescence interference), % at 10 µM. hit rate 1% among 2,300;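 active = activation of at least 30% at 10 µM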;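 also: DNMT1 catalytic domain with a HinP1I cleavage step and a FAM/dabcyl DNA beacon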
Numbers without * were called inactive; / = not tested or not shown.

SMILES	Scp1 inh	STEP block	SUMO1-SIM PPI	DNMT1 block	LMPTP inh	DNMT1 inh conf	Beacon interf	others
CC(C)CCNC(=O)CN(Cc1ccc(F)cc1)C(=O)CCC(=O)Nc1ccccn1	-2.3	-1.5	-5.6	-1.9	-1.1	/	/
Oc1c(CN2CCOCC2)cc(CN2CCOCC2)cc1CN1CCOCC1	-7.6	1.1	4.2	87.3*	-1.6	1.3	4.5
CCOC(=O)c1cc2c(c(CCO)n1)[C@H](CCO)N(S(=O)C(C)(C)C)C2 (stereo partly specified)	-8.3	0.3	-0.8	0.5	-2.5	/	/
Cc1cccc(C)c1OCc1cn(CC(=O)c2ccc(O)cc2)nn1	0.8	0.0	0.4	58.1*	-1.9	3.1	-1.4
CCOC(=O)c1ccc(NC(=O)COc2cc3oc(=O)c(CC(C)O)c(C)c3cc2Cl)cc1 (stereo unspecified)	25.4	2.4	10.6	-8.0	0.8	/	/
Cc1cc(NC(=O)C2CC(=O)N(c3ccc(F)cc3)C2)no1 (stereo unspecified)	-1.2	-1.2	5.3	1.2	-0.6	/	/
Cc1cccc2c(SCC(=O)NCC3CCCO3)nc(-c3ccc(F)cc3)nc12 (stereo unspecified)	-0.4	-2.0	-1.6	46.7	-1.5	4.8	-4.5
Cc1cccc(NC(=S)N(CCCN2CCOCC2)C(C)c2cc3ccccc3o2)c1C (stereo unspecified)	-5.6	2.8	2.1	54.2*	-2.4	0.8	-0.7
O=[N+]([O-])c1ccc(-c2nn(-c3ccccc3)cc2/C=N/n2c(-c3ccncc3)n[nH]c2=S)cc1	4.5	7.5	23.1	56.8*	1.5	1.6	0.7
Cc1cc(OCC(=O)Nc2ccc(N3CCCC3)cc2)cc(C)c1Cl	-0.5	3.2	11.2	71.3*	4.3	0.6	-6.9
Cc1cccc(C)c1NC(=O)C(c1ccccc1)n1c(-c2ccccc2)nc2ccccc21 (stereo unspecified)	/	/	-2.5	/	0.3	/	/
CCOc1cc(/C=C2/C(=N)N3N=C(C)SC3=NC2=O)ccc1OS(=O)(=O)c1ccc(C)cc1	-9.0	-1.0	18.7	74.7*	1.4	8.7	0.7
O=C(O)c1ccc2c3c(cccc13)C(=O)N(c1ccccc1)C2=O	41.5	12.5	-2.9	62.9*	5.2	1.9	-1.5
COc1ccccc1CNc1nc(NCc2ccccc2OC)c2sccc2n1	/	1.2	-5.7	-11.9	22.6	/	/
CCOC(=O)c1c(NC(=O)C2=COCCO2)sc2c1CCN(C(=O)OC)C2	-4.9	9.9	3.1	-3.4	3.2	/	/
O=C(Nc1ccc2oc(=O)ccc2c1)c1ccc(-c2cccc(Cl)c2)o1	-2.5	1.6	4.0	90.6*	21.3	-1.8	-8.0
COc1ccc2oc(C(=O)Nc3ccc(N4CCOCC4)cc3)c(C)c2c1	14.8	1.5	2.3	50.6*	2.3	21.2	1.6
Cc1ccc(S(=O)(=O)NCC(=O)OCC(=O)NCc2ccc3c(c2)OCO3)cc1	-2.8	-0.4	3.4	-3.1	-1.0	/	/
Cc1cc(NC(=O)COC(=O)C2CC(=O)N(c3ccc(Cl)cc3)C2)no1 (stereo unspecified)	-0.8	-1.1	-1.2	-2.0	0.2	/	/
Cc1cc(NC(=O)Cc2cccs2)no1	83.6*	8.9	7.8	111.2*	55.0*	2.5	-6.0
Cc1ccc(NC(=O)Cn2nc(C(=O)O)c3ccccc3c2=O)c([N+](=O)[O-])c1	-3.0	1.6	2.4	2.4	0.0	/	/
O=C(Cn1cnc2c(NCc3ccccc3)ncnc21)NCCc1cc2ccccc2[nH]1	6.5	-2.7	2.9	-4.5	0.1	/	/
O=C(O)c1cccc(-c2noc(-c3cccc(Cl)c3)n2)c1	-5.6	3.4	14.3	83.1*	-1.0	0.1	2.0
CSc1nnc(C)c(=O)n1COC(=O)COc1ccc(Cl)cc1	-10.4	-3.2	3.3	109.7*	-0.9	-1.9	-2.4
Oc1ccc(/C=N/Nc2ccnc3cc(Cl)ccc23)c(O)c1	-9.0	5.8	111.7*	84.4*	32.7	3.8	0.5
SMILES	Scp1 inh	STEP block	SUMO1-SIM PPI	DNMT1 block	LMPTP inh	DNMT1 inh conf	Beacon interf	others
Cc1ccc2nc3c(cc(C(=O)NCCc4ccccc4)c(=N)n3CCN3CCOCC3)c(=O)n2c1	-3.0	8.4	-7.9	2.1	10.2	/	/
COc1ccc(S(=O)(=O)NNS(=O)(=O)c2ccc(OC)c(OC)c2)cc1OC	/	-0.7	-1.8	1.9	-1.0	/	/
S=c1[nH]nc(-c2cc(-c3ccccc3)n[nH]2)n1/N=C/c1ccc(Cl)c(Cl)c1	3.8	-1.0	98.2*	83.1*	21.1	8.8	0.4
Cc1ccccc1-c1cc2nc(NCc3ccccc3)n(C)c(=O)c2s1	/	-2.6	-11.3	-2.1	3.1	/	/
COc1ccc(/C=N/n2c(C)nc3c([nH]c4ccccc43)c2=O)cc1CN1CCCC(C)(C)C1	-4.1	9.7	-3.2	53.9*	1.2	4.4	2.8
O=C(O)c1ccc2c(c1)C(=O)/C(=C\c1ccco1)C2=O	54.2*	9.0	4.8	79.8*	2.8	5.9	-0.5
CN(C)c1ccc(NC(=O)CSc2nnc(-c3ccco3)c(-c3ccco3)n2)cc1	-3.4	3.6	-8.5	-8.4	26.8	/	/
CC(C)c1ccc(NC(=O)C2C3C=CC(CC3)C2C(=O)O)cc1 (stereo unspecified)	-0.4	12.4	13.8	7.8	-1.0	/	/
COc1ccc(NC(=O)N(C)C[C@H]2Oc3ncc(Br)cc3C(=O)N([C@H](C)CO)C[C@@H]2C)cc1	/	1.1	1.0	5.0	-1.2	/	/
COc1ccc(-c2noc(CCC(=O)N3CCC(c4cc(C)ccc4C)CC3)n2)cc1	-6.6	5.4	0.8	49.9	9.3	0.0	0.4
CC(Sc1ncn[nH]1)C(=O)Nc1cc(C(F)(F)F)ccc1Cl (stereo unspecified)	2.3	-1.9	-1.5	0.4	-0.5	/	/
COc1ccc([C@H]2C[C@@H](n3cc(-c4ccc(F)cc4)nn3)[C@H](O)CN2C(=O)c2cccs2)cc1	/	3.1	0.0	5.5	-0.2	/	/
COc1ccccc1NS(=O)(=O)c1cc2c3c(c1)CCN3C(=O)CC2	1.8	3.4	1.6	84.3*	0.1	2.3	1.9
O=S(=O)(c1cc(O)ccc1O)c1cccc2c(S(=O)(=O)c3cc(O)ccc3O)cccc12	69.0*	83.7*	58.1*	95.4*	74.6*	83.2*	3.3	Beacon interf DR=>99
COc1ccccc1C(C#N)c1cccc(Cl)n1 (stereo unspecified)	-4.5	-0.5	3.9	-1.0	-0.5	/	/

Screening results from PubChem BioAssay.
